Assay outcomes from PubChem BioAssay.
MrgX1 allo act: positive allosteric modulators of MrgX1, primary screen, HEK293 cells, Fluo-4 calcium flux; AID 588675, 2011; FDSS; active compounds read high; hit rate 0.63% among 310,000; B-score at 10 µM; Mas-related G-protein coupled receptor member X1 (Homo sapiens), Q96LB2;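 active = plate-corrected calcium response at least 3 library SD above typical, normal starting fluorescence, not activating the receptor alone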;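 also: compound read alongside a low EC10 to EC30 dose of BAM8-22 agonist; peak minus trough fluorescence over baseline measured at the second addition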
Target sequence (Q96LB2 whole entry, looked up): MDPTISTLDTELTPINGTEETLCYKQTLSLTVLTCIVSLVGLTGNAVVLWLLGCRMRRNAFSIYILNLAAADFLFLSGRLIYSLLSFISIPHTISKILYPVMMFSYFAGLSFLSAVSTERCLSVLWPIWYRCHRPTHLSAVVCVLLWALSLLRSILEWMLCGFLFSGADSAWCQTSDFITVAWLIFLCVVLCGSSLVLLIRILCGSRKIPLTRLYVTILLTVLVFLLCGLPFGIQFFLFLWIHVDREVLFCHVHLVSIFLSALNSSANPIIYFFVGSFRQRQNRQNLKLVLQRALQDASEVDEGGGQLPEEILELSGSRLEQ
MrgX1 antag: antagonists of human MrgX1 receptor, primary screen, HEK293 cells, Fluo-4 calcium flux; hit rate 1.3% among 310,000; B-score at 10 µM; Mas-related G-protein coupled receptor member X1 (Homo sapiens), Q96LB2; BAM8-22 antagonism; active compounds read low;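 active = calcium-response B-score plate-corrected more than 3 library SD below zero, starting fluorescence within 5 deviations, no agonist response on first addition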;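 also: peak minus trough fluorescence over baseline after final BAM8-22 challenge near maximal dose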
RGS4 inh: RGS4 inhibitors, primary screen, cell-based, HEK293 M3R inducible RGS4, calcium flux. Regulator of G-protein signaling 4 (Homo sapiens), P49798. Fluo-4 calcium flux; active compounds read high; triggered by carbachol at its EC20. B-score at 10 µM. hit rate 0.45% among 310,000;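 active = B-score, a plate-corrected calcium signal, over three deviations above library mean, with baseline fluorescence within five deviations of library mean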;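 also: RGS4 expression induced by doxycycline in cells with stable M3 receptor; B-score is computed from the integrated fluorescence ratio over baseline after carbachol; higher B-score means a larger calcium signal and so more RGS4 inhibition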
RGS4 act: RGS4 potentiators or activators, primary screen, cell-based, HEK293 M3R inducible RGS4, calcium flux | carbachol calcium flux Fluo4; active compounds read low | B-score at 10 µM | hit rate 0.92% among 310,000;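 active = B-score of the integrated calcium signal more than 4 SD below the library mean, with starting fluorescence not abnormally high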;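 also: negative B-score means reduced calcium response which marks RGS4 activation or potentiation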
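Material: Inducible-RGS4 HEK293 cells carrying M3 receptor; also added: carbachol at ECmax as muscarinic agonist stimulus; incubation: compound preincubation 20 min at room temperature before agonist; signal: Fluo4-AM (2 µM) calcium-flux fluorescence, kinetic read; measure: integrated calcium ratio converted to B score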
MrgX1 ag: agonists of human MrgX1 receptor, primary screen, HEK293 cells, Fluo-4 calcium flux; Mas-related G-protein coupled receptor member X1 (Homo sapiens), Q96LB2; Fluo-4 calcium fluorescence, agonist mode; active compounds read high; B-score at 10 µM; hit rate 0.44% among 310,000;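 active = calcium response B-score plate-corrected fluorescence ratio at least 3 library SD, with starting fluorescence B-score inside 5 SD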
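Test system: HEK293 cells stably expressing human MrgX1 receptor; amount: 15,000 cells per well; doses: compound delivered in addition one of three; times: overnight plating before 1 h dye loading; detection: Fluo-4 NW calcium-flux fluorescence, kinetic read; read-out basis: B-scored fluorescence response ratio; controls: positive and negative controls per plate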
RGS4 act valid: reduced carbachol calcium response, RGS4-induced M3R cells, confirmation, RGS4 activator project, cell-based, HEK293 M3R/RGS4 inducible, calcium flux, duplicate. shares compounds with RGS4 act. carbachol calcium flux Fluo4. inhibition, % at 10 µM. hit rate 89% among 1,100;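 active = inhibition above 3 SD of the buffer control wells, cut at about 41% in these data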;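 also: signal is the integrated peak-minus-minimum Fluo4 fluorescence over baseline ratio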
M3R Ca counter: RGS4 activator counter-screen hit in non-induced cells. inhibition, % at 10 µM. hit rate 82% among 1,100. shares compounds with RGS4 act. HEK293 M3R non-induced RGS4, Fluo4 calcium flux; after carbachol challenge at its EC90. AID 602283;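 active = inhibition exceeding 3 SD of buffer-only control wells, cut at about 26% in these data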;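 also: percent drop in integrated peak-minus-baseline over baseline Fluo4 ratio after carbachol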
* = called active by the depositor; i = inactive; / = no result shown. Compounds with a hit are over-represented: about 3.5% of the library has one in this group of screens.

SMILES	MrgX1 allo act	MrgX1 antag	RGS4 inh	RGS4 act	MrgX1 ag	RGS4 act valid	M3R Ca counter
CC1CCN(CCc2nc3cc(NC(=O)C(C)C)ccc3n2C)CC1	i	i	i	i	i	/	/
CSCC[C@H](NC(=O)N1C[C@H]2C[C@@H](C1)c1cccc(=O)n1C2)C(=O)Nc1ccc(NC(C)=O)cc1	i	i	i	i	i	/	/
CCCCCc1cc(O)c2c(C)cc(=O)oc2c1	i	i	i	i	i	/	/
CC(C)Cn1c(-c2ccc(F)cc2)n[nH]c1=S	i	i	i	-8.5*	i	62*	84*
O=C(NCc1ccccc1)C1COc2ccccc2O1 (configuration not stated)	i	i	i	i	i	/	/
CN(C)C(C)(C)C#CCC(c1ccccc1)c1ccccc1	i	i	i	-8.2*	i	90*	59*
Cc1nn(Cc2ccc(C(=O)Nc3ccc(C(=O)OC(C)C)cc3)o2)c(C)c1Cl	i	i	i	-9.6*	i	92*	79*
COc1cccc(C2SCC(=O)N2c2ccc(Br)cc2)c1OC (configuration not stated)	i	i	i	-9.8*	i	91*	92*
CCN(CC)CCNC(=O)c1cc2c(=O)n(CC)c3ccccc3c2s1	i	i	i	-8.4*	i	54*	84*
Cc1ccc(C(CNS(=O)(=O)c2ccc(Br)cc2)N2CCN(C)CC2)cc1 (configuration not stated)	i	i	i	i	i	/	/
COc1cc2c(cc1Cl)/C(=C\CCN(C)C)c1ccccc1S2	i	i	i	-9.7*	i	92*	67*
O=C1CCCN1c1ccc(C(=O)N(Cc2nnc(-c3ccc(Cl)cc3)o2)C2CC2)cc1	i	i	i	i	i	/	/
CCOc1ccc(-n2cc(-c3ccccc3)c3c(N4CCOCC4)ncnc32)cc1	i	i	i	-8.2*	i	62*	0
Cc1ccc(S(=O)(=O)NC2c3cccc4cccc(c34)C2Sc2n[nH]c(N)n2)cc1 (configuration not stated)	i	i	i	i	i	/	/
Cc1ccc([C@@H]2CC=C(C(=O)O)[C@H](c3ccc(F)cc3)N2S(=O)(=O)c2ccc(C)cc2)cc1	i	i	/	/	i	/	/
CC(Cc1ccccc1)N1C(=O)c2cccc([N+](=O)[O-])c2C1=O (configuration not stated)	i	i	i	i	i	/	/
O=C(Cc1c(Cl)cccc1Cl)NC1=NCCS1	i	i	i	i	i	/	/
N#Cc1c(-c2ccccc2)cc(-c2ccc(O)cc2)nc1N	i	i	i	i	i	/	/
Oc1ccccc1-c1nc(NC2CCCC2)c2ccccc2n1	i	i	i	-7.8*	i	74*	59*
CN1CCN(C2=Cc3cc(Cl)ccc3Sc3cc(F)ccc32)CC1	i	i	i	-8*	i	92*	91*
Cc1cc(N2CCCCCC2)nc2ccccc12	i	i	i	-10*	i	92*	48*
O=C(Nc1cccc(NC(=O)c2ccco2)n1)c1ccco1	i	i	i	i	i	/	/
CC(C)Sc1cc(N2CCCC2)nc(-c2ccccc2Cl)n1	i	i	i	i	i	/	/
CN1CCN(c2nc(-c3cccs3)cc(C(F)(F)F)n2)CC1	i	i	i	-8.7*	i	92*	38*
O=C(Nc1ccc(Oc2ccccc2)nc1)C1CCCCN1Cc1ccc(O)cc1 (configuration not stated)	i	i	i	-8.2*	i	74*	28*
